How the values were obtained:
[1] = melting temperature; fluorescence melt of hairpins on a sequencing array, two-state fit, raised by 9.35 °C to match UV melts; settings: sodium 0.088 M
Outline: (§1)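 In 50 mM Na-HEPES pH 8.0 containing 25 mM NaCl, hairpins from the library on a sequenced MiSeq flow cell were imaged for Cy3 fluorescence at 2.5 °C steps up to 60 °C, with Cy3 and quencher oligos annealed. After normalisation to pre-quench Cy3 and to control constructs, two-state fits with bootstrapping gave melting temperature and folding enthalpy. Four replicates were combined by inverse-variance weighting, and fitted temperatures were shifted up by 9.35 °C to match UV melts.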

[2] = folding enthalpy; higher = less favourable; fluorescence melt of hairpins on a sequencing array, two-state fit; settings: sodium 0.088 M
Outline: as §1

Sequence	Tm [1]	folding enthalpy [2]
GCAATCCGAAAGGAGTGC (((.(((....))).)))	61.1 °C	-48 kcal/mol
GCAATCGAAAGATCTGC ((((((....))).)))	35.2 °C	-18 kcal/mol
GCAATCGAAAGATTGC ((((((....))))))	64 °C	-42.2 kcal/mol
GCAATCGAAAGATTTTGC ((((((....)))..)))	28.8 °C	-14.8 kcal/mol
GCAATCGGAAACGATCAC (..((((....))))..)	25.1 °C	-12 kcal/mol
GCAATGCCGAAAGGCTGC (((..(((....))))))	49.1 °C	-15.6 kcal/mol
GCAATGCGAAAGCAAGGC ((..(((....)))..))	43.7 °C	-18.7 kcal/mol
GCAATGCGAAAGCACGGC ((..(((....)))..))	36.3 °C	-19.9 kcal/mol
GCAATGCGAAAGCATGC (((.(((....))))))	63 °C	-22.9 kcal/mol
GCAATGCGAAAGCGTGGC ((.(.((....)).).))	56.6 °C	-33.7 kcal/mol
GCAATGCGAAAGCTTTGC ((((.((....)).))))	63 °C	-39.1 kcal/mol
GCAATGGGAAACCATCAC (..((((....))))..)	22.8 °C	-10.7 kcal/mol
GCAATGGGAAACCATTAC (.(((((....))))).)	33.9 °C	-14.9 kcal/mol
GCAATGGGAAACCATTGC (((((((....)))))))	66.2 °C	-39.2 kcal/mol
GCAATTACGAAAGTATGC (((..(((....))))))	31.1 °C	-20.3 kcal/mol
GCAATTCCGAAAGGATGC (((..(((....))))))	38 °C	-21.5 kcal/mol
GCAATTCGAAAGAAGTGC (((.(((....))).)))	52.4 °C	-34.6 kcal/mol
GCACAAGGAAACCTGTGC (((((.(....).)))))	50.5 °C	-34 kcal/mol
GCACAAGGAAACTTGTAC (.(((((....))))).)	32.9 °C	-20.6 kcal/mol
GCACAATCGAAAGATTGC (((..(((....))))))	34.5 °C	-10.3 kcal/mol
GCACACACGAAAGTGTGC (((..(((....))))))	57.7 °C	-11.6 kcal/mol
GCACACGAAAGTGACTGC ((((((....)))..)))	37.6 °C	-17.9 kcal/mol
GCACACGAAAGTGGCTGC ((((((....)))..)))	54.3 °C	-20.7 kcal/mol

Sequence	Tm [1]	folding enthalpy [2]
GCACACGAAAGTGGTTGC ((((((....)))..)))	45.9 °C	-15.5 kcal/mol
GCACACGAAAGTGTCTGC ((((((....)))..)))	42 °C	-15.3 kcal/mol
GCACACTCGAAAGAGTGC (((..(((....))))))	38 °C	-9.86 kcal/mol
GCACAGAAATGTGC (((((....)))))	57.2 °C	-33.9 kcal/mol
GCACAGACGAAAGTCTGC (((..(((....))))))	34.5 °C	-8.42 kcal/mol
GCACAGCCGAAAGGCTGC (((..(((....))))))	39.9 °C	-6.1 kcal/mol
GCACAGCGAAAGCAATGC (((..((....))..)))	37.3 °C	-10.9 kcal/mol
GCACAGCGAAAGCATTGC (((..((....))..)))	38.2 °C	-14.4 kcal/mol
GCACAGCGAAAGCCGCGC ((.(.((....)).).))	46.5 °C	-20.3 kcal/mol
GCACAGCGAAAGCGCTGC (((..((....))..)))	49.2 °C	-14.8 kcal/mol
GCACAGCGAAAGCTATGC (((.(((....))).)))	49.5 °C	-40.8 kcal/mol
GCACAGCGAAAGCTTAGC ((..(((....)))..))	31.8 °C	-10.9 kcal/mol
GCACAGCGAAAGCTTGC (((.(((....))))))	51.5 °C	-20.1 kcal/mol
GCACAGCGAAAGCTTGGC ((..(((....)))..))	47.5 °C	-15.4 kcal/mol
GCACAGGCGAAAGCCTGC (((..(((....))))))	42.6 °C	-6.09 kcal/mol
GCACAGGGAAACCTGCGC ((.((((....)))).))	51.8 °C	-44.3 kcal/mol
GCACAGGGAAACTTGTGC (((((.(....).)))))	52.1 °C	-34.7 kcal/mol
GCACATCGAAAGATATGC (((.(((....))).)))	42.9 °C	-30.2 kcal/mol
GCACATCGAAAGATTGC (((.(((....))))))	46 °C	-27.9 kcal/mol
GCACATGAAAATGTGC ((((((....))))))	62.4 °C	-39.8 kcal/mol
GCACATGGAAACACGTGC ((((.((....)).))))	46.7 °C	-41 kcal/mol
GCACCAACGAAAGTTTGC (((..(((....))))))	27.9 °C	-13.5 kcal/mol
GCACCACGAAAGTGCTGC (((.(((....))).)))	50.5 °C	-25.2 kcal/mol

Sequence	Tm [1]	folding enthalpy [2]
GCACCAGGAAACCAGTGC ((((..(....)..))))	39 °C	-30.5 kcal/mol
GCACCCGAAAGGGCGTGC ((((((....)))..)))	51.2 °C	-29.6 kcal/mol
GCACCCGAAAGGGGCTGC ((((((....)))..)))	65.3 °C	-17.9 kcal/mol
GCACCCGAAAGGGGGTGC ((((((....)))..)))	66.8 °C	-21 kcal/mol
GCACCCGAAAGGGTATGC ((((((....)))..)))	48.3 °C	-13.9 kcal/mol
GCACCCGAAAGGGTCTGC ((((((....)))..)))	49.1 °C	-13.3 kcal/mol
GCACCCGAAAGGGTTGC ((((((....))).)))	63.3 °C	-22.5 kcal/mol
GCACCCGGAAACGAGTGC ((((.((....)).))))	51.6 °C	-48.8 kcal/mol
GCACCGCGAAAGCATTGC (((..((....))..)))	33.4 °C	-10.3 kcal/mol
GCACCGCGAAAGCCGAGC ((.(.((....)).).))	39 °C	-12.9 kcal/mol
GCACCGCGAAAGCCGTGC ((((.((....)).))))	62.2 °C	-31.1 kcal/mol
GCACCGCGAAAGCGCGGC ((..(((....)))..))	45 °C	-11 kcal/mol
GCACCGCGAAAGCTGGGC ((.(.((....)).).))	57.5 °C	-19.1 kcal/mol
GCACCGCGAAAGCTTTGC (((..((....))..)))	36.2 °C	-12 kcal/mol
GCACCGGGAAACCAGCGC ((.(.((....)).).))	37.4 °C	-20.7 kcal/mol
GCACCTACGAAAGTATGC (((..(((....))))))	27.3 °C	-13.5 kcal/mol
GCACCTCGAAAGAGTTGC (((.(((....))).)))	48.6 °C	-28.1 kcal/mol
GCACCTGGAAACGGGTGC (((((.(....).)))))	60.9 °C	-48 kcal/mol
GCACGAACGAAAGTTTGC (((..(((....))))))	33.5 °C	-17.1 kcal/mol
GCACGACGAAAGTCCTGC (((.(((....))).)))	45.6 °C	-26.8 kcal/mol
GCACGAGGAAACCCGTGC (((((.(....).)))))	58.2 °C	-45.2 kcal/mol
GCACGAGGAAACTCACGC ((..(((....)))..))	31.7 °C	-22.7 kcal/mol
GCACGAGGAAACTCGCGC ((.((((....)))).))	54.5 °C	-43.5 kcal/mol

Sequence	Tm [1]	folding enthalpy [2]
GCACGCCGAAAGGCATGC (((.(((....))).)))	60.5 °C	-28 kcal/mol
GCACGCCGAAAGGCCTGC (((.(((....))).)))	48.8 °C	-23.2 kcal/mol
GCACGCGAAAGCGCCTGC ((((((....)))..)))	37.1 °C	-9.69 kcal/mol
GCACGCGAAAGCGCTGC ((((((....))).)))	62.4 °C	-18.4 kcal/mol
GCACGCGGAAACACGCGC ((.((.(....).)).))	40.1 °C	-11.2 kcal/mol
GCACGCGGAAACGCACGC ((..(((....)))..))	47.2 °C	-18.1 kcal/mol
GCACGGCGAAAGCGGAGC ((.(.((....)).).))	44.7 °C	-17.7 kcal/mol
GCACGGCGAAAGCTCTGC (((..((....))..)))	37.4 °C	-21.1 kcal/mol
GCACGGCGAAAGCTGCGC ((.(.((....)).).))	61 °C	-20.8 kcal/mol
GCACGGCGAAAGCTTTGC (((..((....))..)))	38.3 °C	-22.6 kcal/mol
GCACGGGGAAACCTGTGC ((((.((....)).))))	58.6 °C	-37.7 kcal/mol
GCACGTACGAAAGTATGC (((..(((....))))))	31.3 °C	-16 kcal/mol
GCACGTCCGAAAGGATGC (((..(((....))))))	36.8 °C	-11.9 kcal/mol
GCACGTCGAAAGACCTGC (((.(((....))).)))	45.2 °C	-28.1 kcal/mol
GCACGTGGAAACGTGTGC ((((..(....)..))))	58.5 °C	-24.8 kcal/mol
GCACTACCGAAAGGTTGC (((..(((....))))))	39.6 °C	-15.9 kcal/mol
GCACTAGGAAACTAGTGC (((((((....)))))))	62.8 °C	-36.2 kcal/mol
GCACTCCGAAAGGATGC (((.(((....))))))	51.7 °C	-29.4 kcal/mol
GCACTCGGAAACGAACGC ((..(((....)))..))	27.8 °C	-13.9 kcal/mol
GCACTCGGAAACGAATGC (((.(((....))).)))	45.1 °C	-33.5 kcal/mol
GCACTCGGAAACGAGTAC (.(((((....))))).)	44.1 °C	-13.6 kcal/mol
GCACTGAAAAGTGC (((((....)))))	61 °C	-35.1 kcal/mol

Source: the array DNA melting data of Ke et al. (doi:10.1101/2024.01.08.574731)
